Broadly, the CC50 is the concentration giving 50% cytotoxicity. A word on the EC50: it is the concentration giving half of the maximal effect.

Activity calls are given as the source filed them. The rule behind the calls is not given here.

A short description of data set [1]: Cytotoxicity against human M8166 cells after 4 days by MTT assay. The format is cell-based.
For data set [2], the system named is Human immunodeficiency virus 2. Nature of the data set: Antiviral activity against HIV2 in human M8166 cells assessed as virus-induced cytopathogenicity after 4 days by MTT assay. It is filed as functional, organism-based. The conditions noted are these: Human immunodeficiency virus 2, M8166, 96 h. In a few lines:
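M8166 cells (1 × 10⁵) were infected with HIV-2 at an MOI of 0.1 and cultured with various concentrations of compound for 4 days at 37 °C. Viability was read by MTT. The value is the concentration giving 50% protection against the viral cytopathic effect.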
In general terms: Protection from cytopathic effect is a common read-out in antiviral testing.

Data set [3] can be described thus: Cytotoxicity against human MT4 cells after 4 days by MTT assay. The format is cell-based. In a few lines:
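Mock-infected MT-4 cells were run in parallel with the antiviral assay, with various concentrations of compound for 4 days at 37 °C. Viability was read by MTT. The value is the concentration that reduces viability by 50%.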
Background: Formazan colour is commonly taken as a measure of viable cells.

The test system of data set [4] is Human immunodeficiency virus 1. Nature of the data set: Antiviral activity against HIV1 3B in human MT4 cells assessed as virus-induced cytopathogenicity after 4 days by MTT assay. The format is functional, organism-based. The conditions noted are these: Human immunodeficiency virus 1, 3B, MT4, 96 h. A digest of the protocol: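 MT-4 cells (1 × 10⁵ cells/mL) were infected with HIV-1 IIIB at an MOI of 0.02 and cultured with various concentrations of compound for 4 days at 37 °C. Viable cells were counted by MTT. The value is the concentration giving 50% protection against the viral cytopathic effect.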

Data set [5] deals with Human immunodeficiency virus type 1 reverse transcriptase (Human immunodeficiency virus 1), Q72547 [M184V]. As to the kind of experiment: Activity at reverse transcriptase M184V mutant in HIV1 assessed as suppression of replication.

`C=CC[C@]1(CO)S[C@@H](n2cc(C)c(=O)[nH]c2=O)C[C@@H]1O`: the CC50 at 96 h in data set [1] and in data set [3] was more than 100 µM throughout. The 50% effective concentration (EC50) in data set [2] and in data set [4] was more than 100 µM in each case.
With `Cc1cn([C@H]2C[C@H](O)[C@](CO)(Sc3ccccc3)S2)c(=O)[nH]c1=O`, the CC50 at 96 h in data set [1] and in data set [3] was more than 100 µM throughout. The EC50 in data set [2] and in data set [4] was more than 100 µM each time.
For the compound `CO[C@]1(CO)S[C@@H](n2cc(C)c(=O)[nH]c2=O)C[C@@H]1O`, the CC50 at 96 h in data set [1] and in data set [3] was more than 100 µM throughout. Also, the EC50 in data set [2] was 1.2 µM; in data set [4], more than 4 µM.
As to `C#C[C@]1(CO)S[C@@H](n2cc(C)c(=O)[nH]c2=O)C[C@@H]1O`, the CC50 at 96 h in data set [1] is more than 10 µM; in data set [3], more than 100 µM. In addition, the outcome in data set [5] was Active. The EC50 was 0.13 µM in data set [2] and 0.31 µM in data set [4].
For the compound `Cc1cn([C@H]2C[C@H](O)[C@@](C#N)(CO)S2)c(=O)[nH]c1=O`, the CC50 at 96 h in data set [1] is more than 10 µM; in data set [3] it was more than 100 µM. In data set [5], the outcome was Active. In addition, the concentration giving a half-maximal response (EC50) in data set [2] is 0.023 µM; in data set [4] it was 0.037 µM.
`Cc1cn([C@H]2C[C@H](O)[C@](CO)(N=[N+]=[N-])S2)c(=O)[nH]c1=O`: the CC50 at 96 h in data set [1] is more than 10 µM; in data set [3] it was 40 µM. Further, the EC50 is 0.024 µM in data set [2] and 0.02 µM in data set [4].
